Assay results taken from the RNAGym collection of RNA variant scans (doi:10.1126/science.aae0568).
Fewer inactive variants are shown than the library holds.

B1: tRNA (parent)
chain: GUUCCGUUGGCGUAAUGGUAACGCGUCUCCCUCCUAAGGAGAAGACUGCGGGUUCGAGUCCCGUACGGAACG

Variants of: B1
Assay: yeast fitness relative to wild type (ratio to wild type); higher = fitter; tRNA-Arg(CCU), competitive growth, 37 C, YPD
Outline: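 A pool of Saccharomyces cerevisiae strains, each with a tRNA-Arg(CCU) gene variant at the native genomic locus, was competed in YPD at 37°C for 24 hours across six parallel replicates. The variants had been chemically synthesised at a 3% per-site mutation rate over 69 sites, and gene amplicons before and after competition were read by 100-nucleotide paired-end sequencing. Darwinian fitness relative to wild type rested on changes in genotype frequencies. Genotypes required ≥ 100 starting reads, and estimates < 0.5 were set to 0.5.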

Row | Variant | yeast fitness
1 | A14G U28A A45C U53A | ≤ 0.5
2 | A15C C27G G48A C49G | ≤ 0.5
3 | A15C C29A G41A A43C | ≤ 0.5
4 | A14U A37U A40C A42G | ≤ 0.5
5 | A15C C24G C34U A43G | ≤ 0.5
6 | A14U U19C A65U | ≤ 0.5
7 | A15C A36U C55A A65U | ≤ 0.5
8 | A14U A37U C61A A65U | ≤ 0.5
9 | A14U C22U A45U | ≤ 0.5
10 | A14U U28A G41C A42U G52A A70C | ≤ 0.5
11 | A15C C31A U59C A69G | ≤ 0.5
12 | A14U A65G C66G | 0.788
13 | A14G G67U | 0.776
14 | A14U U28A C33U | 0.714
15 | A15C A42G | 0.76
16 | A15C C30G U32C C34U C66U A70C | ≤ 0.5
17 | A14U U35C C55G C61G C66U | ≤ 0.5
18 | A14U C30G | 0.516
19 | A14U A42G A43G C66G | ≤ 0.5
20 | A14U U35C C66G | ≤ 0.5
21 | A14U C24G G41A G44A U53A A57G C66U | 0.529
22 | A14U A21G A45C U59C | ≤ 0.5
23 | A15C A42G C49A G56C G67U | ≤ 0.5
24 | A14U U26A C66A | ≤ 0.5

Row | Variant | yeast fitness
25 | A14G U28G G41C G48A U64C | ≤ 0.5
26 | A15C C22U G38A C55G | ≤ 0.5
27 | A15C A20G G51A C55G | 0.532
28 | A14G U16A U47C | 0.812
29 | A14U A43U | 0.721
30 | A15C A36C G48A G67A | 0.541
31 | A14U A15G G18A | ≤ 0.5
32 | A14U G17A G23C C29U C34G A43G A45C U54G | ≤ 0.5
33 | A14U G48A A70U | 0.661
34 | A14U G25A A42G C66G | 0.767
35 | A14U A42C | 0.639
36 | A14U A37U A65G | ≤ 0.5
37 | A14U C27G A37U | ≤ 0.5
38 | A14G U16A | 0.886
39 | A14U A21G G39C A45G U53C | 0.521
40 | A14G U47C A69C | 0.706
41 | A14U G41A | 0.674
42 | A14U C30U G58C C60A | ≤ 0.5
43 | A14U U54C C62U G68C | ≤ 0.5
44 | A14U C29U A37U C46U U59G | ≤ 0.5
45 | A14U C22U C30U C46U G52C | ≤ 0.5
46 | A14U A43U C55G | 0.511
47 | A14U G41C U59A C61A C66U G68C | ≤ 0.5
48 | A14U U26A C33A G63A | ≤ 0.5

Row | Variant | yeast fitness
49 | A15C C29U A69C | ≤ 0.5
50 | A15C C27G | 0.571
51 | A14G U54C | 0.633
52 | A14G U16A C33A U59C | ≤ 0.5
53 | A15C A65G | 0.829
54 | A14U C30A C46U C62A | ≤ 0.5
55 | A14U A20G C24A C31U A37U G48A A69C | ≤ 0.5
56 | A15C A40C C49G | ≤ 0.5
57 | A14G U26C G48A | 0.661
58 | A14G U35G A37U | ≤ 0.5
59 | A15C C24G A37C C60U | ≤ 0.5
60 | A15C A20C C55U | ≤ 0.5
61 | A15C C29A C66U | ≤ 0.5
62 | A14U A20C C31G A69U | ≤ 0.5
63 | A14U G17A G23C C29U C34G A45C U54G G56A | ≤ 0.5
64 | A14U G25C G39C U54G A65U | ≤ 0.5
65 | A14G U32G | 0.597
66 | A14U C49A | 0.543
67 | A14U A69U | 0.702
68 | A14U C55A A65C | ≤ 0.5
69 | A14U A15G C24U C31U C61U | ≤ 0.5
70 | A15C C30U G67A | ≤ 0.5
71 | A14U A43U U59A | ≤ 0.5
72 | A14U U59A G67A | 0.578

Row | Variant | yeast fitness
73 | A14U G44C G52A U59C U64G | 0.646
74 | A14U C24G A36G C66U | ≤ 0.5
75 | A14U C29U C55U A69G | ≤ 0.5
76 | A14U C24G G41A G44A U53A G63A C66U | ≤ 0.5
77 | A14U A15G C33U A42C | ≤ 0.5
78 | A14U C29G U53C U54G | 0.571
79 | A14U G18C A70G | 0.715
80 | A15C C31A G50A | ≤ 0.5
81 | A14G U35A A42U C46G G56A A70C | 0.569
82 | A14U A21C G41A G67C | ≤ 0.5
83 | A14U G44A G58C | ≤ 0.5
84 | A15C A21C C34U A37U | ≤ 0.5
85 | A14U A21G | 0.584
86 | A14U A40C C62A C66U | 0.603
87 | A15C A36C G48A | 0.516
88 | A14U U26C C31U G68A | ≤ 0.5
89 | A15C A36U C61A | ≤ 0.5
90 | A14U A45G | 0.67
91 | A14G U16G C24G U26C U47G G50C C66A | ≤ 0.5
92 | A14U C61G | ≤ 0.5
93 | A15C C31A C34A | ≤ 0.5
94 | A14U U19A A36C G58C A69U | 0.555
95 | A14U G39C C55G C62A | ≤ 0.5
96 | A14G U19A C55U | ≤ 0.5

Row | Variant | yeast fitness
97 | A14U C22G A42C C66U | ≤ 0.5
98 | A14U C34G | ≤ 0.5
99 | A14U G41C C49U A65U | ≤ 0.5
100 | A14U C34G A37C G50U C62U | ≤ 0.5
101 | A15C A69G | 0.877
102 | A14U G17A C31U C61A G68C | ≤ 0.5
103 | A14G U28C G67U A69C | ≤ 0.5
104 | A15C C27U C31A C55U G68A | ≤ 0.5
105 | A15C A36G G39C C55U C66U | ≤ 0.5
106 | A14U C34G A43C A70U | ≤ 0.5
107 | A14U G23A C29G C46A C55G G68A | ≤ 0.5
108 | A14U A21G G39C A45G G63C | ≤ 0.5
109 | A14G U26A | 0.989
110 | A14U A20C C22G C31G U47A | ≤ 0.5
111 | A14G U19A C27G G44A C46G C55G C66A | ≤ 0.5
112 | A14U A43G G63C | ≤ 0.5
113 | A14G U59A | 0.894
114 | A15C A43U C46A | 0.502
115 | A14U C30U C34U A45U | ≤ 0.5
116 | A14G U47A G56A | 0.724
117 | A14U C24U U64C | ≤ 0.5
118 | A14U C29G | 0.692
119 | A14U C29U | 0.64
120 | A14U A20C G23A C46A U64C | ≤ 0.5

Row | Variant | yeast fitness
121 | A14U G18C G39C C49G C61U | ≤ 0.5
122 | A14U C29U A37U G50A | ≤ 0.5
123 | A14U A15G A21C G56A C62U A65U | 0.554
124 | A14G U53G G56A C61U | 0.656
125 | A14U G48C | 0.714
126 | A14G U26G G39A | ≤ 0.5
127 | A14U C24G | 0.657
128 | A14U C27G G52A C60U | ≤ 0.5
129 | A14U G17A C29G C34U U35A G38C C55G A69G A70C | 0.511
130 | A14U C49G A57U | ≤ 0.5
131 | A14G G58C A70U | 0.892
132 | A14U U54C C62U | ≤ 0.5
133 | A14U C27G | 0.611
134 | A15C C22A G25C U28A A36U A70G | ≤ 0.5
135 | A14U C31U G51A G63C | ≤ 0.5
136 | A14U U35C A37U | ≤ 0.5
137 | A14U U35G C62G | ≤ 0.5
138 | A14U C24G U26G | ≤ 0.5
139 | A14U G17A A45U G58C | ≤ 0.5
140 | A14U C27U A69G | ≤ 0.5
141 | A14U C27U C55G G68A | ≤ 0.5
142 | A14U G17A C22U C62A | ≤ 0.5
143 | A15C A43C G58A | ≤ 0.5
144 | A14U C27U C66G | ≤ 0.5

Row | Variant | yeast fitness
145 | A15C A20C A21U C30U A40U | ≤ 0.5
146 | A14U G25A C62A G63A A70G | ≤ 0.5
147 | A14U A45G U53C | ≤ 0.5
148 | A14U A20C U59A C66A | ≤ 0.5
149 | A14U U19A | 0.709
150 | A14U A69U A70C | ≤ 0.5
151 | A14U C30A G38A C55A A65C | ≤ 0.5
152 | A14U C30U C62G A65G G68C | ≤ 0.5
153 | A14U U19A G23A A43C A57G U64G | ≤ 0.5
154 | A14U C55A U59G A65C | 0.561
155 | A15C C22U U54A | 0.636
156 | A14G U19A C34U C66U | 0.538
157 | A14U C30A C66U | 0.547
158 | A14U C29U U32G A57U | ≤ 0.5
159 | A14U C55G | 0.578
160 | A14U C55A | 0.575
161 | A15C C27U A42C | ≤ 0.5
162 | A14U A70G | 0.734
163 | A15C A21U G23A | ≤ 0.5
164 | A15C A36U C49U A65C | ≤ 0.5
165 | A14G U16A C33A C49U C55U | ≤ 0.5
166 | A14G U53C G67C | ≤ 0.5
167 | A14U U26A C55G A65C | ≤ 0.5
